# pIC50: −log10 of the molar value. Several values for one entry are separate records, joined by “and”; a condition that tells them apart may be missing. Equal values may be shown once.
# How the values were obtained:
# Human alphaherpesvirus 1 [1] = assay: Inhibition of herpes simplex virus (HSV-1) in yield reduction assay; assay type: functional, organism-based
# Human betaherpesvirus 5 = assay: Inhibition of human cytomegalovirus (HCMV) in plaque reduction assay; assay type: functional, organism-based
# In short: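 HCMV Towne strain (plaque-purified P0) plaque reduction in HFF monolayers in MEM(E) with 10% FBS. Inoculum held about 50 PFU, with compound dissolved in the overlay medium. IC50 came from linear regression of percent inhibition against log concentration, with ganciclovir or acyclovir positive controls in every set; two to five experiments.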
# Human alphaherpesvirus 1 [2] = assay: Inhibition of herpes simplex virus (HSV-1) in plaque reduction assay; assay type: functional, organism-based
# In short: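 HSV-1 S-148 strain plaque reduction in BSC-1 monkey kidney monolayers, with about 100 PFU inoculum and compound dissolved in the overlay medium. IC50 came from linear regression of percent inhibition against log concentration, with a positive control in each set.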
# L1210 [3] = assay: In vitro inhibition of L1210 cell growth.; assay type: functional, Mus musculus; parameters: concentration or dose not given beside the values
# In short: (§1)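 Murine L1210 leukemia cells in static suspension culture in Fischer's medium with compound for 4 days. Growth rate is the ratio of control to treated population doubling time; where the rate changed, the final rate was used. IC50 is the concentration giving 50% of control growth rate; single-concentration value at 100 μM.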
# L1210 [4] = assay: In vitro inhibition of L1210 cell growth to half of the control rate; assay type: functional, cell-based; settings: Mus musculus; in short: as §1
# Neoplastic cell line [5] = assay: Cytotoxic activity against KB cells.; assay type: cell-based; settings: Homo sapiens
# In short: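 KB cells (human oral epidermoid carcinoma) grown in MEM(H) with 5% FBS. Compound effect on incorporation of radiolabelled precursors into DNA, RNA and protein was measured. IC50s came from linear regression of percent inhibition against log concentration, and the three IC50s were averaged.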
# [6] = Cytotoxic activity against HFF cells.; assay type: cell-based; settings: Homo sapiens
# In short: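 Cytotoxicity was scored visually in uninfected HFF or BSC-1 monolayers within the plaque-reduction assays. Drug-induced cytopathology was read at 35- and 60-fold magnification on a 0 to 4+ scale on the day plaques were stained and counted.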
# Mus musculus [7] = assay: Compound was evaluated for percent mortality of mice inoculated with murine cytomegalovirus at a concentration of 5.6 mg/kg at 24 h; assay type: ADME, organism-based; parameters: dose 5.6 mg/kg; settings: in vivo
# In short: (§2)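 Three-week-old female Swiss Webster mice infected ip with 2×10^5 PFU MCMV Smith strain; groups of 15 given drug ip twice daily for 5 days, starting 6, 24 or 48 h after inoculation. Toxicity controls received drug without virus. Mortality followed daily for 21 days; final mortality compared with placebo by Fisher Exact Test.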
# Mus musculus [8] = assay: Compound was evaluated for percent mortality of mice inoculated with murine cytomegalovirus at a concentration of 16.7 mg/kg at 48 h; assay type: organism-based; parameters: dose 16.7 mg/kg; settings: in vivo
# In short: (§3)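 Three-week-old female Swiss Webster mice inoculated ip with 2×10^5 PFU MCMV Smith strain. Groups of 15 dosed ip twice daily for 5 days, starting 6, 24 or 48 h post-inoculation. Held 21 days with daily mortality checks. Final mortality and mean day of death (dying animals) computed. Mortality versus placebo by Fisher Exact Test, MDD by Mann–Whitney U-rank test.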
# Mus musculus [9] = assay: Compound was evaluated for mean day of death at 5.6 mg/kg at 24 h; assay type: functional; in short: as §3
# Mus musculus [10] = assay: Compound was evaluated for mean day of death at 1.9 mg/kg at 24 h; assay type: functional; in short: as §3
# Mus musculus [11] = assay: Compound was evaluated for percent mortality of mice inoculated with murine cytomegalovirus at a concentration of 0.6 mg/kg at 48 h; assay type: organism-based; parameters: dose 0.6 mg/kg; settings: in vivo; in short: as §3
# Mus musculus [12] = assay: Compound was evaluated for percent mortality of mice inoculated with murine cytomegalovirus at a concentration of 1.9 mg/kg at 6 h; assay type: organism-based; parameters: dose 1.9 mg/kg; settings: in vivo; in short: as §3
# Mus musculus [13] = assay: Compound was evaluated for mean day of death at 1.9 mg/kg at 6 h; assay type: functional; in short: as §3
# Mus musculus [14] = assay: Compound was evaluated for 15 mice treated ip twice daily for 5 days at a dose of 5.6 mg/kg at 24 hr followed (MCMV) virus inoculation; assay type: functional; settings: route intraperitoneal; in short: as §3
# Mus musculus [15] = assay: Compound was evaluated for percent mortality of mice inoculated with murine cytomegalovirus at a concentration of 5.6 mg/kg at 48 h; assay type: ADME, organism-based; parameters: dose 5.6 mg/kg; settings: in vivo; in short: as §2
# Mus musculus [16] = assay: Compound was evaluated for 15 mice treated ip twice daily for 5 days at a dose of 5.6 mg/kg at 6 hr followed (MCMV) virus inoculation; assay type: functional; settings: route intraperitoneal; in short: as §3
# Mus musculus [17] = assay: Compound was evaluated for 15 mice treated ip twice daily for 5 days at a dose of 0.6 mg/kg at 6 hr followed (MCMV) virus inoculation; assay type: functional; settings: route intraperitoneal; in short: as §3
# Mus musculus [18] = assay: Compound was evaluated for mean day of death at 5.6 mg/kg at 48 h; assay type: functional; in short: as §3
# Mus musculus [19] = assay: Compound was evaluated for 15 mice treated ip twice daily for 5 days at a dose of 1.9 mg/kg at 6 hr followed (MCMV) virus inoculation; assay type: functional; settings: route intraperitoneal; in short: as §3
# Mus musculus [20] = assay: Compound was evaluated for 15 mice treated ip twice daily for 5 days at a dose of 5.6 mg/kg at 48 hr followed (MCMV) virus inoculation; assay type: functional; settings: route intraperitoneal; in short: as §3
# Mus musculus [21] = assay: Compound was evaluated for percent mortality of mice inoculated with murine cytomegalovirus at a concentration of 16.7 mg/kg at 24 h; assay type: organism-based; parameters: dose 16.7 mg/kg; settings: in vivo; in short: as §3
# Mus musculus [22] = assay: Compound was evaluated for mean day of death at 16.7 mg/kg at 6 h; assay type: functional; in short: as §3
# Mus musculus [23] = assay: Compound was evaluated for percent mortality of mice inoculated with murine cytomegalovirus at a concentration of 5.6 mg/kg at 6 h; assay type: ADME, organism-based; parameters: dose 5.6 mg/kg; settings: in vivo; in short: as §2
# Mus musculus [24] = assay: Compound was evaluated for mean day of death at 16.7 mg/kg at 24 h; assay type: functional; in short: as §3
# [25] = Compound was evaluated for cytotoxic activity against BSC cells; assay type: cell-based; settings: Cercopithecidae
# In short: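 Visual cytotoxicity in uninfected areas of plaque-reduction cultures. HFF cells grown in MEM(E) + 10% FBS for HCMV (Towne) assays; BSC-1 cells for HSV-1 (S-148) assays. Drug in overlay medium. Cytopathology scored 0 to 4+ at 35- and 60-fold magnification on the staining day.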
# Neoplastic cell line [26] = assay: Compound was evaluated for cytotoxic activity against KB cells; assay type: cell-based; settings: Homo sapiens
# In short: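 KB cells grown in MEM(H) + 5% FBS. Compound effects measured on radiolabelled precursor incorporation into DNA, RNA and protein. IC50s from linear regression of percent inhibition vs log concentration. The three IC50s were averaged, with 2–5 experiments averaged. Runs rejected if the acyclovir/ganciclovir control deviated >1.5 SD from its mean.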
# Mus musculus [27] = assay: Compound was evaluated for percent mortality of mice inoculated with murine cytomegalovirus at a concentration of 1.9 mg/kg at 48 h; assay type: organism-based; parameters: dose 1.9 mg/kg; settings: in vivo; in short: as §3
# Mus musculus [28] = assay: Compound was evaluated for 15 mice treated ip twice daily for 5 days at a dose of 0.6 mg/kg at 24 h followed (MCMV) virus inoculation; assay type: functional; settings: route intraperitoneal; in short: as §3
# Mus musculus [29] = assay: Compound was evaluated for 15 mice treated ip twice daily for 5 days at a dose of 16.7 mg/kg at 48 hr followed (MCMV) virus inoculation; assay type: functional; settings: route intraperitoneal; in short: as §3
# Mus musculus [30] = assay: Compound was evaluated for 15 mice treated ip twice daily for 5 days at a dose of 16.7 mg/kg at 24 hr followed (MCMV) virus inoculation; assay type: functional; settings: route intraperitoneal; in short: as §3
# Mus musculus [31] = assay: Compound was evaluated for mean day of death at 0.6 mg/kg at 6 h; assay type: functional; in short: as §3
# Mus musculus [32] = assay: Compound was evaluated for mean day of death at 5.6 mg/kg at 6 h; assay type: functional; in short: as §3
# Mus musculus [33] = assay: Compound was evaluated for percent mortality of mice inoculated with murine cytomegalovirus at a concentration of 1.9 mg/kg at 24 h; assay type: organism-based; parameters: dose 1.9 mg/kg; settings: in vivo; in short: as §3
# Mus musculus [34] = assay: Compound was evaluated for 15 mice treated ip twice daily for 5 days at a dose of 16.7 mg/kg at 6 hr followed (MCMV) virus inoculation; assay type: functional; settings: route intraperitoneal; in short: as §3
# Mus musculus [35] = assay: Compound was evaluated for 15 mice treated ip twice daily for 5 days at a dose of 1.9 mg/kg at 24 hr followed (MCMV) virus inoculation; assay type: functional; settings: route intraperitoneal; in short: as §3
# Mus musculus [36] = assay: Compound was evaluated for mean day of death at 1.9 mg/kg at 48 h; assay type: functional; in short: as §3
# Mus musculus [37] = assay: Compound was evaluated for mean day of death at 0.6 mg/kg at 24 h; assay type: functional; in short: as §3
# Mus musculus [38] = assay: Compound was evaluated for 15 mice treated ip twice daily for 5 days at a dose of 0.6 mg/kg at 48 h followed (MCMV) virus inoculation; assay type: functional; settings: route intraperitoneal; in short: as §3
# Mus musculus [39] = assay: Compound was evaluated for mean day of death at 0.6 mg/kg at 48 h; assay type: functional; in short: as §3
# Mus musculus [40] = assay: Compound was evaluated for mean day of death at 16.7 mg/kg at 48 h; assay type: functional; in short: as §3
# Mus musculus [41] = assay: Compound was evaluated for 15 mice treated ip twice daily for 5 days at a dose of 1.9 mg/kg at 48 hr followed (MCMV) virus inoculation; assay type: functional; settings: route intraperitoneal; in short: as §3
# Mus musculus [42] = assay: Compound was evaluated for percent mortality of mice inoculated with murine cytomegalovirus at a concentration of 0.6 mg/kg at 6 h; assay type: organism-based; parameters: dose 0.6 mg/kg; settings: in vivo; in short: as §3
# Mus musculus [43] = assay: Compound was evaluated for percent mortality of mice inoculated with murine cytomegalovirus at a concentration of 16.7 mg/kg at 6 h; assay type: organism-based; parameters: dose 16.7 mg/kg; settings: in vivo; in short: as §3
# Mus musculus [44] = assay: Compound was evaluated for percent mortality of mice inoculated with murine cytomegalovirus at a concentration of 0.6 mg/kg at 24 h; assay type: organism-based; parameters: dose 0.6 mg/kg; settings: in vivo; in short: as §3
structure (smiles),measurement,setting,value
OCC(CO)OCn1cc(Br)c2c(NO)ncnc21,IC90,Human alphaherpesvirus 1 [1],> 100 µM
same,pIC50,Human betaherpesvirus 5,5.92 and 5.00
same,pIC50,Human alphaherpesvirus 1 [2],5.54
same,Activity,L1210 [3],0%
same,pIC50,L1210 [4],5.43
same,pIC50,Neoplastic cell line [5],3.49
same,pIC50,[6],< 4.00
OCC(CO)OCn1ccc2cncnc21,pIC50,Human betaherpesvirus 5; Human betaherpesvirus 5,< 4.00
same,Activity,L1210 [3],100%
same,pIC50,[6],< 4.00
Nc1nc2c(ncn2COC(CO)CO)c(=O)[nH]1 [GANCICLOVIR],Mortality,Mus musculus [7],47%
same,Mortality,Mus musculus [8],53%
same,MDD,Mus musculus [9],5.3
same,MDD,Mus musculus [10],4.9
same,Mortality,Mus musculus [11],93%
same,Mortality,Mus musculus [12],33%
same,MDD,Mus musculus [13],5.4
same,Activity,Mus musculus [14],7
same,IC90,Human alphaherpesvirus 1 [1],1.2 µM
same,Mortality,Mus musculus [15],67%
same,Activity,Mus musculus [16],5
same,Activity,Mus musculus [17],14
same,MDD,Mus musculus [18],5.5
same,Activity,Mus musculus [19],5
same,Activity,Mus musculus [20],10
same,Mortality,Mus musculus [21],47%
same,MDD,Mus musculus [22],3.8
same,Mortality,Mus musculus [23],33%
same,pIC50,Human betaherpesvirus 5,5.06
same,MDD,Mus musculus [24],5.3
same,pIC50,[25],< 4.00
same,pIC50,Neoplastic cell line [26],< 4.00
same,Mortality,Mus musculus [27],73%
same,Activity,Mus musculus [28],12
same,Activity,Mus musculus [29],8
same,Activity,Mus musculus [30],7
same,MDD,Mus musculus [31],4.6
same,MDD,Mus musculus [32],4.2
same,pIC50,Human alphaherpesvirus 1 [2],5.35
same,Mortality,Mus musculus [33],80%
same,Activity,Mus musculus [34],4
same,Activity,Mus musculus [35],12
same,MDD,Mus musculus [36],4.9
same,MDD,Mus musculus [37],5.4
same,Activity,Mus musculus [38],14
same,MDD,Mus musculus [39],5.3
same,MDD,Mus musculus [40],5.5
same,Activity,Mus musculus [41],11
same,Mortality,Mus musculus [42],93%
same,Mortality,Mus musculus [43],27%
same,Mortality,Mus musculus [44],80%
Cc1cn(COC(CO)CO)c2ncnc(N)c12,pIC50,Human betaherpesvirus 5; Human betaherpesvirus 5,< 4.00
same,pIC50,Human alphaherpesvirus 1 [2],< 4.00
same,Activity,L1210 [3],73%
same,pIC50,L1210 [4],< 4.00
same,pIC50,[6],< 4.00

# From ChEMBL document CHEMBL1124846, “Synthesis, antiproliferative, and antiviral activity of certain 4-substituted and 4,5-disubstituted 7-[(1,3-dihydroxy-2-propoxy)methyl]pyrrolo[2,3-d]pyrimidines” (J Med Chem, 1990)
